These results are taken from the EternaBench riboswitch data.

For the data set, the system named is MS2 coat protein. The experiment in a line: apparent Kd, MS2 coat protein; higher = weaker binding; RNA-MaP array; FMN 200 µM where present. In short, it runs like this: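 Two titrations, one without ligand and one with constant ligand, were run with SNAP-549-labelled MS2 coat protein from 0.7 or 1.5 nM, doubling to 3 µM. The targets were designs transcribed by stalled E. coli RNA polymerase on Illumina sequencing-chip clusters, in 100 mM Tris-HCl pH 7.5, 80 mM KCl, 4 mM MgCl2, BSA, DTT, yeast tRNA and Tween-20. The apparent Kd is the median of filtered per-cluster binding-curve fits, with green signal normalised to red-channel RNA signal and control-cluster median Fmax.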

Where [1] appears, read: designed as: OFF switch for flavin mononucleotide, no ligand.
Where [2] appears, read: ligand present: flavin mononucleotide, designed as: OFF switch for flavin mononucleotide.
Where [3] appears, read: designed as: ON switch for flavin mononucleotide, no ligand.
The mark [4] stands for this setting: ligand present: flavin mononucleotide, designed as: ON switch for flavin mononucleotide.

Broadly, the apparent Kd is a dissociation constant that holds for the conditions of the assay. Consider “UUGUUAUAUGUAGGAUAUGCAUAUUGUUAUUAUGCAGAAGGACAUGAGGAUCACCCAUGUAUAUUAUUAUUAUAUAUUAUAUAU”, for which the “apparent Kd” value is, setting by setting: under setting [1], 32 nM; under setting [2], 64.7 nM.

Regarding “AUGAUUAUAUUAUACAUGAGGAUCACCCAUGUUAUAAGUCAUGAGGAUAUGGUAUUGUAGUUAUUCCAGAAGGCAUUUAACUUA”, the “apparent Kd” value runs as follows: under setting [3], 7.02 nM; under setting [4], 5.79 nM.

As to “UAAAUUAACAAGAAGGCUAACAUGAGGAUCACCCAUGUUGUACAUGGAUAUAGAGGAUAUUGCUAAUAAUUUUUUAUCAUAAUU”, the “apparent Kd” value is, setting by setting: under setting [1], 20.8 nM; under setting [2], 17.6 nM.

For the sequence “GAGGCGCUAGCAGGAUAUGUACAUGAGGAUCACCCAUGUAAAUCUUUUUCUGGUGAAGCGCAAGUAUAGAAGGGCUAACGCUGG”, the “apparent Kd” value was determined as 9.07 nM under setting [1] and 18.8 nM under setting [2].

As for “CCACCCUGAGGAUAUCCACCCUCAUACAUGAGGAUCACCCAUGUUCAUCCCUGAGUACCCGGAGAAGGCAGAUUUC”, the “apparent Kd” value reads like this: under setting [1], 87.7 nM; under setting [2], 57.9 nM.

Regarding “AUUUAAAUGUCAGGAUAUGGUAGUUUAUACUUAUCAGAAGGGAUAAUUAUACUCAAGUACAUGAGGAUCACCCAUGUUAAAUCA”, the “apparent Kd” value is 30.5 nM under setting [3] and 15.8 nM under setting [4].

Regarding “AGCAGGUGAGGAUAUCGAUUAAGAUUAACAUUAUUAUUAAACGAGAAGGCACAUGAGGAUCACCCAUGUAAGGA”, the “apparent Kd” value under setting [1] is 29.9 nM and the “apparent Kd” value under setting [2] came to 41.3 nM.

In the case of “AUCUUGUAAGGAUAUCGUGCAAGUUUCAAAAGAGGCUUGUGCGAGAAGGUACAUGAGGAUCACCCAUGUAGGUU”, the “apparent Kd” value is, setting by setting: under setting [1], 26.2 nM; under setting [2], 71.2 nM.

Turning to “GUAGUGUAGUGAGGAUAUACGAGAUCGAUAGAUCGGCGAUCCAUAUAUACAUGAGGAUCACCCAUGUAGAAGGCACUUCACUAC”, the “apparent Kd” value by setting is: under setting [1], 7.5 nM; under setting [2], 91.5 nM.

With “GGAAAACAUGAGGAUCACCCAUGUGAGGAUAUCGAUGUCCAAUUUAAAGUGCGGGACUCGAGAAGGCACUUGGA”, the “apparent Kd” value was 43 nM under setting [1] and 30.1 nM under setting [2].

As for “CUAUUCCGAGGAUAUACAUGAGGAUCACCCAUGUCGGGCCUCUGGCCUAAGGCCGAAAGUAGAAGGUGGGUUUC”, the “apparent Kd” value under setting [1] was found to be 64.6 nM and the “apparent Kd” value under setting [2] worked out at 61.5 nM.

For “GUGUAGUCAGGAUAUACAUAGGAAGAUAAUAUAAUAUAAGUACAUGAGGAUCACCCAUGUAGAAGGGACAGUGU”, the “apparent Kd” value came out at 38.5 nM under setting [1] and 53.8 nM under setting [2].

As for “GACUUUCGGGCAGGAUAUGGGUGCCGUCAAGACAUGAGGAUCACCCAUGUCCCAUACACGAGCGCUCAGAAGGGCUCAUUGUAG”, the “apparent Kd” value is, setting by setting: under setting [3], 67 nM; under setting [4], 32.9 nM.

Regarding “ACAUACAUUCGAGGAUAUCGGUGAACAAAUUAACGAGAAGGCGAUAUAAGUUUUAAUCUUAUGAACAUGAGGAUCACCCAUGUA”, the “apparent Kd” value under setting [3] came to 26.4 nM and the “apparent Kd” value under setting [4] is 24.3 nM.

As to “AGAUAUGAUGCAGGAUAUCUAUCUUGAAUGAGGAGAGAAGGGCAAGCAGAGACAUAAGCCUUAUUACAUGAGGAUCACCCAUGU”, the “apparent Kd” value is, setting by setting: under setting [1], 10.2 nM; under setting [2], 7.9 nM.

“UUUUAACAUGAGGAUCACCCAUGUGAGGAUAUCGAAAUUUAUAUUAAUAUUAUUAAUUCGAGAAGGCACAUUUU”: the “apparent Kd” value is 117 nM under setting [1] and 117 nM under setting [2].

Consider “GGAAAGUAAGGAUAUGCGAACAAACAAACAAACAAAAGGGAACAUGAGGAUCACCCAUGUAGAAGGUGCAAACA”, for which the “apparent Kd” value is, setting by setting: under setting [1], 46.3 nM; under setting [2], 35.9 nM.

Regarding “AGCUACGUUUCGUAGCAGCUAGGUGAGGAUAUCCACUCGACAUGAGGAUCACCCAUGUAAACAUGGGAGAAGGCGCCUAGAAAG”, the “apparent Kd” value runs as follows: under setting [3], 84.9 nM; under setting [4], 10.6 nM.

On to “GUGUACAGAGGAUAUAUAUGAGCAUGGAAACAUGCAUCUUCACAUGAGGAUCACCCAUGUAGAAGGCUGUACAC”, for which the “apparent Kd” value is, setting by setting: under setting [1], 15.7 nM; under setting [2], 49.2 nM.

Turning to “UUGGACGUCGUAGGAUAUGCAGGAUAUUCCUACAUGAGGAUCACCCAUGUUGACAUGGAAGAAGGACAGAAGGACGAUGUCCAU”, the “apparent Kd” value was 11 nM under setting [3] and 5.38 nM under setting [4].
